Sampled rows, rich in hits. Any-hit rate of the full collection: about 3.8%.
FN deposition inh = fibronectin deposition inhibition | inhibition, % at 12.6 µM | AH1F fibroblasts, Alexa488-fibronectin deposition fluorescence, overnight | hit rate 0.086% among 350,000;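 active means mean inhibition across replicates of 30% or more, regardless of how many single replicates reach that level; inconclusive means mean under 30% yet at least half of replicates reach 30%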;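 further: positive control wells lacked labelled fibronectin entirely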
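Schedule: 1 h cell adhesion before compound, then overnight fibronectin incubation; test system: AH1F fibroblast monolayer depositing Alexa488-labelled fibronectin into matrix; quantity: 10000 AH1F cells per well; probe or stimulus: fluorescent fibronectin at 24 nM final; signal: fluorescence, ex 485 nm, em 525 nm; evaluation: percent inhibition as loss of matrix-bound fibronectin fluorescence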
FGF22 binding = FGF22 (human) thermal shift binding. Q9HCT0. activity (Tm shift, normalised), % at 9.99 µM. hit rate 1.5% among 340,000. recombinant FGF22 thermal shift, SYPRO orange fluorescence; percent of sucrose octasulfate shift, DMSO zero. AID 651658;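 active means mean Tm shift, scaled 0 neutral to 100 positive control, at about 1.3% or above, every replicate too, limit read from the data; inconclusive means no clear call, values can overlap the other calls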
Target sequence (Q9HCT0 whole entry, looked up): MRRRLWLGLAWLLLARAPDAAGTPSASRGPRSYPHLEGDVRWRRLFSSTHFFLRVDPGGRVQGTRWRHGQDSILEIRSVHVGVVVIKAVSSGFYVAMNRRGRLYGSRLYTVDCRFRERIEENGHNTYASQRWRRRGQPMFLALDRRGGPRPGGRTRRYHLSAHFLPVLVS
SIRT5 inh = sirtuin-5 (human) deacylase inhibition | AID 652115 | Q9NXA8 | inhibition, % at 15 µM | Purified SirT5, succinyl-peptide AMC, trypsin-coupled fluorescence | hit rate 1.1% among 330,000; in the data active means inhibition above about 15%; inconclusive means no clear call, values can overlap the other calls
Target sequence (Q9NXA8 whole entry, looked up): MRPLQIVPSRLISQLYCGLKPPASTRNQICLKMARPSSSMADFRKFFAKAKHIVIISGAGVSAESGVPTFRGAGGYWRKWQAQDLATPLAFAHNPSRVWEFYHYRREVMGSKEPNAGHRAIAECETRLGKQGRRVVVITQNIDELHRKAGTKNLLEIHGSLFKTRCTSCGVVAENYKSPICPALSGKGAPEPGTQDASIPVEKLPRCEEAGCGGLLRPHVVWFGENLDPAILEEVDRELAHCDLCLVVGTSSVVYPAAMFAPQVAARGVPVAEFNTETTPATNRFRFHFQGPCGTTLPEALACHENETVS
ARNT-TACC3 inh = disruptors of human ARNT/TACC3 interaction; Q9Y6A5; AlphaScreen His-ARNT PAS-B/GST-TACC3 binding, luminescence; TACC3 fragment carries E629A point mutation; inhibition, % at 9.99 µM; hit rate 0.66% among 390,000;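 active means mean inhibition of replicates at least 50% and at least half of replicates each reaching 50%; inconclusive means half or more replicates reach 50% but mean below 50%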;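 further: 0% = complete ARNT plus TACC3 wells and 100% = ARNT alone without TACC3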
DENV2 CPE = protects cells from dengue virus 2 cytopathic effect; DENV2-infected cells, cytopathic effect rescue, plate reader; CPE inhibition, % at 9.99 µM; hit rate 1.7% among 350,000; AID 651640; in the data active means CPE inhibition above about 20%, passing the limit was not always enough; inconclusive means no clear call, values can overlap the other calls; tested in BHK-21 cells;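 further: 0% = median of neutral control wells and 100% = median of positive control wells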
Xi reactivation = X-chromosome reactivation activator; XiGFP mouse fibroblasts, % GFP-positive cells imaging, 3 d; cells co-treated with 5-aza-dC sensitizer; scaled so ellipticine positive control = 100%; activation, % at 7.58 µM; hit rate 0.055% among 360,000; AID 743238;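 active means mean normalized replicate activation at least 10% and every replicate at or above 10%; inconclusive means only one of the two criteria met; inactive means mean below 10% and not all replicates reach 10%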;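 further: 0% = median of on-plate neutral control wells and 100% = ellipticine 6 µM median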
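Assay system – SV40-immortalized XiGFP fibroblast cells, line 68-5-11 · Buffer or medium – DMEM supplemented with 5-aza-dC as sensitizing agent · Dosing – one concentration, pinned · Benchmarks – positive control ellipticine, 6 µM final · Times – 3 days compound exposure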
Numbers without * were called inactive; ! = not confirmed by another sample.

Screening COc1ccc(C(=O)NCCNc2ccc([N+](=O)[O-])cc2)cc1 returned FN deposition inh -6, FGF22 binding 67*, SIRT5 inh 2, ARNT-TACC3 inh -2, DENV2 CPE -2 and Xi reactivation 0.
Screening CN(C)C(=O)c1cccc(-c2ccc3c(c2)[C@@H]2[C@@H](CCN2C(=O)Cc2ccncc2)[C@@H](CO)N3)c1 returned FN deposition inh -9, FGF22 binding 0, ARNT-TACC3 inh 15, DENV2 CPE 104* and Xi reactivation 0.
For CCCNC(=O)Nc1ccc2c(c1)C(=O)N(C)[C@H]1CC[C@H](CC(=O)Nc3cccc(C)c3)O[C@@H]1CO2 the results were FN deposition inh -8, FGF22 binding 0, SIRT5 inh -3, ARNT-TACC3 inh 6, DENV2 CPE 3 and Xi reactivation 0.
c1ccc(Nc2c3c(nc4ccccc24)CCC3)cc1 was read as FN deposition inh 9, FGF22 binding 1, SIRT5 inh 0, ARNT-TACC3 inh 2, DENV2 CPE 1 and Xi reactivation 0.
`C[C@@H]1CCCCO[C@H](CN(C)C(=O)CCCN(C)C)[C@@H](C)CN([C@H](C)CO)C(=O)c2cc(NS(=O)(=O)c3ccccc3)ccc2O1` gave FN deposition inh -14, FGF22 binding 0, SIRT5 inh -1, ARNT-TACC3 inh -10, DENV2 CPE 7 and Xi reactivation 0.
O=[N+]([O-])c1ccccc1S(=O)(=O)N/C(=N/S(=O)(=O)c1ccccc1)c1ccccc1 was read as FN deposition inh 16, FGF22 binding 43*, ARNT-TACC3 inh -4, DENV2 CPE 3 and Xi reactivation 0.
O=C([C@H]1[C@H](CO)[C@H]2Cn3c(cccc3=O)[C@@H]1N2CC1CCCC1)N1CCCCC1 was read as FGF22 binding 0, SIRT5 inh 4, ARNT-TACC3 inh -3, DENV2 CPE 3 and Xi reactivation 0.
For CCn1c(C)nc2cc(C(=O)OC)ccc21 the results were FN deposition inh 3, FGF22 binding 43*, SIRT5 inh 1, ARNT-TACC3 inh 13, DENV2 CPE -10 and Xi reactivation 0.
Cc1ccc(S(=O)(=O)N2CCN(C(=O)COC(=O)/C=C/c3ccc(F)cc3)CC2)c(C)c1 was read as FN deposition inh 2, FGF22 binding 0, SIRT5 inh 0, ARNT-TACC3 inh -1, DENV2 CPE 5 and Xi reactivation 0.
Screening O=C(Nc1nc(-c2ccc([N+](=O)[O-])cc2)cs1)C1=COCCO1 returned FN deposition inh 0, FGF22 binding 0, SIRT5 inh 3, DENV2 CPE 42* and Xi reactivation 0.
For Nc1c(C(=O)c2ccc(Cl)cc2)sc2nsc(SCCN3CCOCC3)c12 the results were FN deposition inh -1, FGF22 binding 0, SIRT5 inh -1, ARNT-TACC3 inh -9, DENV2 CPE -9 and Xi reactivation 0.
O=C(NCCCN1CCOCC1)c1ccc(CS(=O)(=O)Cc2ccccc2Cl)o1 was read as ARNT-TACC3 inh active.
For COc1ccc(NC(=O)Nc2ccc3c(c2)C(=O)N([C@@H](C)CO)C[C@H](C)[C@H](CN(C)C(=O)CCCN(C)C)OCCCC[C@H](C)O3)cc1 the results were FGF22 binding 0, SIRT5 inh -3, ARNT-TACC3 inh 1, DENV2 CPE 1 and Xi reactivation 0.
For COc1cc(/C=N/N2CCN(Cc3ccc(Cl)cc3)CC2)cc(Br)c1O the results were FN deposition inh -8, FGF22 binding 0, SIRT5 inh 18*, ARNT-TACC3 inh 27, DENV2 CPE 9 and Xi reactivation 0.
`CC(C)NC(=O)N(C)C[C@H]1Oc2c(NS(=O)(=O)c3ccccc3)cccc2C(=O)N([C@@H](C)CO)C[C@H]1C` gave FN deposition inh -7, FGF22 binding 0, SIRT5 inh -1, ARNT-TACC3 inh -4, DENV2 CPE 2 and Xi reactivation 0.
For CCc1cc(Cn2nc(-c3ccccc3)cc2C(=O)NCc2ccc(C)cc2)on1 the results were FN deposition inh 4, FGF22 binding 0, SIRT5 inh 1, ARNT-TACC3 inh -4, DENV2 CPE 111* and Xi reactivation 0.
For CN(C)CCN(Cc1ccc(Cl)cc1)c1ccccn1 the results were FN deposition inh -4, FGF22 binding 0, SIRT5 inh 0, ARNT-TACC3 inh -3, DENV2 CPE 0 and Xi reactivation 15*.
Screening Cn1cc(-c2ccc(Cl)cc2)cc(C#N)c1=O returned FN deposition inh -5, FGF22 binding 43*, SIRT5 inh -6, ARNT-TACC3 inh -2, DENV2 CPE -8 and Xi reactivation 0.
`C[C@@H]1CN([C@H](C)CO)C(=O)c2cccc(NS(=O)(=O)c3cn(C)cn3)c2O[C@H]1CN(C)S(=O)(=O)c1ccccc1` gave FGF22 binding 0, SIRT5 inh -10, ARNT-TACC3 inh -7, DENV2 CPE -1 and Xi reactivation -1.
`CCC(=O)N1CC2(C1)CN(Cc1ccccc1Cl)[C@@H](CO)c1c2c2ccc(OC)cc2n1C` gave FGF22 binding 0, DENV2 CPE inconclusive and Xi reactivation 0.
COC(=O)C[C@@H]1C[C@H]2c3cc(NC(=O)Nc4ccc(C(F)(F)F)cc4)ccc3O[C@H]2[C@@H](CO)O1 was read as FN deposition inh -4, FGF22 binding 0, SIRT5 inh 2, ARNT-TACC3 inh -1, DENV2 CPE 5 and Xi reactivation 1.
`Fc1ccc(N2CCN(Cc3cnc(N4CCOCC4)s3)CC2)cc1` gave FGF22 binding 43*, SIRT5 inh -3, ARNT-TACC3 inh -6, DENV2 CPE -6 and Xi reactivation 0.
`C[C@H]1CN([C@@H](C)CO)S(=O)(=O)c2ccc(-c3cccc(F)c3)cc2O[C@H]1CN(C)CC1CC1` gave FN deposition inh 6, FGF22 binding 0, SIRT5 inh 2, ARNT-TACC3 inh 15, DENV2 CPE 7 and Xi reactivation -1.
O=C(NCC(F)(F)F)[C@H]1[C@H](CO)[C@H]2Cn3c(cccc3=O)[C@@H]1N2C(=O)C1CC1 was read as FGF22 binding 0, SIRT5 inh 3, ARNT-TACC3 inh -2, DENV2 CPE 4 and Xi reactivation 0.

Source: PubChem
